ChEMBL document CHEMBL1125175, “Synthesis and DNA-binding properties of polyamine analogues” (J Med Chem, 1991)

Columns and labels:
Nucleic Acid [1] = assay: Ability to displace ethidium bromide from double stranded synthetic Poly (dA-dT); type: nucleic-acid assay
Method in brief: (§1)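 Fluorescence displacement. Ethidium bromide 1.6 μM final in 2 mM HEPES, 10 μM EDTA, 9.4 mM NaCl, pH 7.0, then DNA added at 2 μM final (DNA phosphate): calf thymus DNA, poly(dA-dT)·poly(dA-dT) or poly(dG-dC)·poly(dG-dC). Excitation 546 nm, emission 598 nm. Analogue titrated in aliquots. IC50 is the concentration halving ethidium–DNA fluorescence. Trial-to-trial variability generally <5%.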

HeLa [2] = assay: Ability to cause aggregation of purified HeLa cell DNA; type: functional; conditions: Homo sapiens
Method in brief: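 HeLa DNA labelled via 3-day culture with 4 μCi [³H]thymidine, then phenol/chloroform extracted. 1.5 μg DNA (~20000 cpm) plus analogue at various concentrations in buffer of 25 mM Tris, 4.5 mM KCl, 3 mM MgCl₂, pH 7.6. Incubated 10 min at 37 °C, then centrifuged 2.5 min and supernatant counted.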

Calf thymus DNA = assay: Ability to displace ethidium bromide from calf thymus DNA; type: nucleic-acid assay, Bos taurus; method in brief: as §1
HeLa [3] = assay: Ability to inhibit 50% growth of HeLa cells; type: functional, cell-based; conditions: Homo sapiens
Method in brief: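 HeLa cells grown 2 days, then counted to set the baseline. Analogues added in complete medium for a further 2 days, then cells counted. Growth increase compared with untreated controls. IC50 is the concentration giving a 50% decrease in growth relative to controls.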

Nucleic Acid [4] = assay: Ability to displace ethidium bromide from double stranded synthetic poly (dG-dC); type: nucleic-acid assay; method in brief: as §1

SMILES	IC50 (Nucleic Acid [1]) [µM]	IC50 (HeLa [2]) [µM]	IC50 (Calf thymus DNA) [µM]	IC50 (HeLa [3]) [µM]	IC50 (Nucleic Acid [4]) [µM]
CCNCCCNCCCCCCCCNCCCNCC	3.9	150	15	200	19.5
CCCCNCCCNCCCCCCCCNCCCNCCCC	4.2	340	20	> 500	40
CCCNCCCNCCCCCCCCNCCCNCCC	3.8	220	17	> 500	25
NCCCNCCCCCCCCNCCCN	3.8	35	4.9	50	7.8
NCCCCSCCCN	–	> 15000	1450	350	–
c1ccc(CNCCCNCCCCCCCCNCCCNCc2ccccc2)cc1	4.2	300	13	15	32
CC(N)CCNCCCCCCCCNCCC(C)N (configuration not stated)	4.2	–	7.5	–	12.5
CC(CCN)NCCCCCCCCNC(C)CCN (configuration not stated)	3.6	180	7	100	12.6
NCCCNCC(F)(F)CN	–	–	> 10000	–	–
NCCCNCCCC(F)(F)NCCCN	–	2500	140	–	–
c1ccc(CNCCCNCCCCCCCNCCCNCc2ccccc2)cc1	4.6	150	6	5	31
c1ccc(CNCCCNCCCCCCCCCCNCCCNCc2ccccc2)cc1	3.1	400	33	1	26
C=C(CNC)CNCCCCCCCCNCC(=C)CNC	4.5	–	19.1	125	30
CNCC(C)CNCCCCCCCNCC(C)CNC (configuration not stated)	4.5	–	12.8	> 500	20
NCCCNCC(F)(F)CCN	–	3100	275	150	–
NCCCNCCCCCCCCCCNCCCN	4.2	170	8	10	11
c1ccc(CNCCCNCCCCCCCCCNCCCNCc2ccccc2)cc1	2.9	200	31	10	24.5
c1ccc(CNCCCNCCCCCCNCCCNCc2ccccc2)cc1	10	85	5.5	60	25
NCCCNCCCC1CCC(CCCNCCCN)CC1 (configuration not stated)	–	–	7.5	90	–
NCCCNCCCc1ccc(CCCNCCCN)cc1	–	250	5	160	–
NCC(O)CNCCCCCCCCNCC(O)CN (configuration not stated)	4.3	200	5.2	–	27
c1ccc(CCCNCCCNCCCCCCCNCCCNCCCc2ccccc2)cc1	4.7	100	7.5	20	12
NCC(=O)CNCCCCCCCCNCC(=O)CN	10.5	400	8.2	–	18
c1ccc(CNCCNCCCCCCCCCCNCCNCc2ccccc2)cc1	700	> 8000	600	2	1600

SMILES	IC50 (Nucleic Acid [1]) [µM]	IC50 (HeLa [2]) [µM]	IC50 (Calf thymus DNA) [µM]	IC50 (HeLa [3]) [µM]	IC50 (Nucleic Acid [4]) [µM]
c1ccc(CNCCCCNCCCCCCCCNCCCCNCc2ccccc2)cc1	3.4	105	12	> 500	20
NCCCNC(F)(F)CCCN	1000	7000	875	–	900
NCC(O)CNCCCCCCCNCC(O)CN (configuration not stated)	4.5	110	4.9	–	23
c1ccc(CNCCCCNCCCCCCCNCCCCNCc2ccccc2)cc1	3.2	95	10	> 500	20
NCCCNCCCCCCCCCNCCCN	4.5	–	12	30	16
CNC(C)CCNCCCCCCCNCCC(C)NC (configuration not stated)	5	100	6.5	–	15
c1ccc(CCNCCCNCCCCCCCNCCCNCCc2ccccc2)cc1	2.8	85	8	20	10.7
NCCCc1ccc(CCCN)cc1	–	3000	400	400	–
NCCCNCCCCCCCNCCCN	2.6	37	3.8	200	5.4
CCCNCCCNCCCCCCCNCCCNCCC	3.8	250	10	300	20.5
c1ccc(CNCCNCCCCCCNCCNCc2ccccc2)cc1	–	2400	800	75	–
CCNCCCNCCCCCCCNCCCNCC	4	200	11	100	20
c1ccc(CNCCCNCCCCCNCCCNCc2ccccc2)cc1	4.5	–	12	80	22
c1ccc(CNCCCNCCCCNCCCNCc2ccccc2)cc1	4.9	40	10	10	17
CC(CN)CNCCCCCCCNCC(C)CN (configuration not stated)	3	–	8	> 500	10.5
CNCCCNCCCCCCCNCCCNC	3.5	150	6	500	11
c1ccc(NCCCNCCCCCCCNCCCNc2ccccc2)cc1	–	–	80	–	–
C/C=C(\CNC)CNCCCCCCCNC/C(=C/C)CNC	5	–	12	> 500	34.5
c1ccc(CNCCNCCCCCCCCNCCNCc2ccccc2)cc1	40	750	130	20	100
c1ccc(CNCCNCCCCCCCNCCNCc2ccccc2)cc1	170	600	600	60	316
CNC/C(=C\Cl)CNCCCCCCCNC/C(=C/Cl)CNC	5	–	12	125	34.5
NCCCNCCCN [NORSPERMIDINE]	140	3000	220	100	370
NCCCCN [PUTRESCINE]	5100	12000	4500	8000	5200
